Reference: ChEMBL document CHEMBL1158464, “Structure-activity relationships and cancer-cell selective toxicity of novel inhibitors of glioma-associated oncogene homologue 1 (Gli1) mediated transcription” (J Med Chem, 2009)
Activity calls are given as the source filed them. The rule behind the calls is not given here.

Legend:
[1] = test system: SJRH30; experiment: Cytotoxicity against human Rh30 cells at 40 uM/well after 68 hrs by alamar blue assay; format: functional, cell-based
How it was run: (§1)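 Cells plated in appropriate medium 24 h before compound. A 10 mM DMSO stock was diluted in EMEM to 160 µM (4×) and added in triplicate to a final 40 µM. Incubated 68 h at 37 °C, then Alamar Blue for 4 h at 37 °C. Fluorescence read at ex 510/em 590 nm. Viability taken relative to DMSO control wells.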

[2] = test system: Daoy; experiment: Cytotoxicity against human DaOY cells at 40 uM/well after 68 hrs by alamar blue assay; format: functional, cell-based; how it was run: as §1
[3] = test system: Raji; experiment: Cytotoxicity against human Raji cells at 40 uM/well after 68 hrs by alamar blue assay; format: functional, cell-based; how it was run: as §1
[4] = test system: DU-145; experiment: Cytotoxicity against human DU145 cells at 40 uM/well after 68 hrs by alamar blue assay; format: functional, cell-based; how it was run: as §1
[5] = Stability in mouse C3H10T1/2 cells assessed as compound degradation at 40 uM after 24 hrs by LCMS analysis; format: ADME, cell-based; conditions: c3h 10t1/2, 24 h
[6] = test system: HepG2; experiment: Cytotoxicity against human HepG2 cells at 40 uM/well after 68 hrs by alamar blue assay; format: functional, cell-based; how it was run: as §1
[7] = test system: MDA-MB-231; experiment: Cytotoxicity against human MDA-MB-231 cells at 40 uM/well after 68 hrs by alamar blue assay; format: functional, cell-based; how it was run: as §1
[8] = target: T1, Zinc finger protein GLI1 (Homo sapiens) (UniProt P08151); experiment: Inhibition of exogenously transfected human Gli1-mediated transcriptional activity in mouse C3H10T1/2 cells at 40 uM after 24 hrs by luciferase reporter gene assay; format: cell-based; conditions: C3H 10T1/2
T1 sequence (whole entry): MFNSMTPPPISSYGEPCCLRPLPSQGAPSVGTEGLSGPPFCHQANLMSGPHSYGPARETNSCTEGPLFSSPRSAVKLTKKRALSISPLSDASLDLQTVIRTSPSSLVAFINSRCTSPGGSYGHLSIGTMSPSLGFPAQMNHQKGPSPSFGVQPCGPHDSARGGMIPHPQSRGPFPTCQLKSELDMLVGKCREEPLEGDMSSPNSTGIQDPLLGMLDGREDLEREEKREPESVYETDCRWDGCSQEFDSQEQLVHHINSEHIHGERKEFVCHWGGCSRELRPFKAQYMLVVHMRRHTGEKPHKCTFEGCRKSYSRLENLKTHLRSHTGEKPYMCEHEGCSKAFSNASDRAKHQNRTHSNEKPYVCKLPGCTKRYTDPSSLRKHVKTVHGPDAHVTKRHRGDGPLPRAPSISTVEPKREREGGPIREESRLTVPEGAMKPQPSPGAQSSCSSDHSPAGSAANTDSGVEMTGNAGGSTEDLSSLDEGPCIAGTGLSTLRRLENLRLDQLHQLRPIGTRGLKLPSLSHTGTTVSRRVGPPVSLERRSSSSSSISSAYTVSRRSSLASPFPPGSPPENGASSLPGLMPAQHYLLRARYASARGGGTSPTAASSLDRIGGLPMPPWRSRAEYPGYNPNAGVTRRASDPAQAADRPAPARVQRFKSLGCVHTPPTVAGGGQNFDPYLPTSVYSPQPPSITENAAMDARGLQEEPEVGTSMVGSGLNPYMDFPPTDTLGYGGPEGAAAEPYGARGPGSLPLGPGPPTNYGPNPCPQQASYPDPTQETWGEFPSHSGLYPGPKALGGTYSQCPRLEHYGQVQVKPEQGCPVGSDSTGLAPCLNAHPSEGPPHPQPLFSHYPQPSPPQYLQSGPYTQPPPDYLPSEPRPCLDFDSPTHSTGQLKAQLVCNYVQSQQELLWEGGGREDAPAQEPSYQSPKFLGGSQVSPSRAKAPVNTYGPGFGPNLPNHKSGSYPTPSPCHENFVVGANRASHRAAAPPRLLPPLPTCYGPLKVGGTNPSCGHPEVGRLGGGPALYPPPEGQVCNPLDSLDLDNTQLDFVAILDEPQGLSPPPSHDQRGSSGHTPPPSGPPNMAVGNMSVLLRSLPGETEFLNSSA
How it was run: (§2)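 They were replated 18 h later, given compound or DMSO 6 h after plating, and exposed for 24 h at 37 °C, 5% CO2. Lysate was read by dual luciferase as firefly/Renilla, triplicate, DMSO = 0%. IC50 came from curve fitting.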

[9] = test system: BJ; experiment: Cytotoxicity against human TERT-immortalized human BJ cells at 40 uM/well after 68 hrs by alamar blue assay; format: cell-based; how it was run: as §1
[10] = target: Zinc finger protein GLI2 (Homo sapiens, UniProt P10070); experiment: Inhibition of exogenously transfected human Gli2 delta-N-mediated transcriptional activity in mouse C3H10T1/2 cells after 24 hrs by luciferase reporter gene assay; format: cell-based; conditions: c3h 10t1/2
How it was run: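 C3H10T1/2 reporter assay run as for hGli1, but with an amino-terminal repressor-domain-deleted hGli2 (ΔNhGli2) in place of hGli1, plus GliLuc-BS and pRL-TK via Fugene6. Compound or DMSO was given for 24 h at 37 °C. Read-out was dual luciferase firefly/Renilla in triplicate, with dose-response curve fitting.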

[11] = test system: LN-229; experiment: Cytotoxicity against human LN229 cells at 40 uM/well after 68 hrs by alamar blue assay; format: functional, cell-based; how it was run: as §1
[12] = target: T1, Zinc finger protein GLI1 (Homo sapiens); experiment: Inhibition of exogenously transfected human Gli1-mediated transcriptional activity in mouse C3H10T1/2 cells at 20 uM after 24 hrs by luciferase reporter gene assay; format: cell-based; conditions: C3H 10T1/2; how it was run: as §2
[13] = Cytotoxicity against mouse C3H10T1/2 cells; format: cell-based; conditions: c3h 10t1/2
[14] = test system: C3H 10T1/2; experiment: Inhibition of human Gli1 protein expression exogenously transfected in mouse C3H10T1/2 cells at 20 uM by Western blot analysis; format: functional, cell-based
[15] = target: T1, Zinc finger protein GLI1 (Homo sapiens); experiment: Inhibition of endogenously overexpressed Gli1-mediated transcriptional activity in human Rh30 cells at 40 uM after 24 hrs by luciferase reporter gene assay; format: cell-based
How it was run: (§3)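 Human Rh30 rhabdomyosarcoma cells (endogenous Gli1, no exogenous Gli1) in RPMI-1640 with 10% FBS were transfected overnight with Fugene6, GliLuc-BS (500 ng/mL) and pRL-CMV (2.5 ng/mL). Cells were replated, given compound or DMSO 18 h later, and exposed for 24 h at 37 °C, 5% CO2. Read-out was dual luciferase firefly/Renilla, triplicate, DMSO = 0%.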

[16] = target: T1, Zinc finger protein GLI1 (Homo sapiens); experiment: Inhibition of endogenously overexpressed Gli1-mediated transcriptional activity in human Rh30 cells at 20 uM after 24 hrs by luciferase reporter gene assay; format: cell-based; how it was run: as §3
[17] = test system: C3H 10T1/2; experiment: Inhibition of Photinus pyralis and Renilla luciferase expression exogenously transfected in mouse C3H10T1/2 cell lysate at 40 uM after 40 mins at room temperature by promega steady-glo luciferase assay; format: functional, cell-free
[18] = test system: C3H 10T1/2; experiment: Inhibition of Photinus pyralis luciferase expression exogenously transfected in mouse C3H10T1/2 cell lysate at 20 uM after 40 mins at room temperature by promega steady-glo luciferase assay; format: functional, cell-free
[19] = test system: C3H 10T1/2; experiment: Inhibition of Photinus pyralis and Renilla luciferase expression exogenously transfected in mouse C3H10T1/2 cell lysate at 60 uM after 40 mins at room temperature by promega steady-glo luciferase assay; format: functional, cell-free
[20] = test system: C3H 10T1/2; experiment: Inhibition of Renilla luciferase expression exogenously transfected in mouse C3H10T1/2 cell lysate at 20 uM after 40 mins at room temperature by promega steady-glo luciferase assay; format: functional, cell-free
[21] = test system: C3H 10T1/2; experiment: Inhibition of human Gli1 protein expression exogenously transfected in mouse C3H10T1/2 cells at 40 uM by Western blot analysis; format: functional, cell-based
[22] = test system: C3H 10T1/2; experiment: Inhibition of Photinus pyralis luciferase expression exogenously transfected in mouse C3H10T1/2 cell lysate at 60 uM after 40 mins at room temperature by promega steady-glo luciferase assay; format: functional, cell-free
[23] = test system: C3H 10T1/2; experiment: Selectivity ratio of IC50 for exogenously transfected human Gli2 delta-N-mediated transcriptional activity in mouse C3H10T1/2 cells to IC50 for exogenously transfected human Gli1-mediated transcriptional activity in mouse C3H10T1/2 cells; format: cell-based
How it was run: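 Ratio of IC50 values from dose-response curves of dual-luciferase Gli-reporter activity in C3H10T1/2 cells. Cells were transfected with ΔNhGli2 versus hGli1, plus GliLuc-BS and pRL-TK, and exposed to compound for 24 h at 37 °C. Triplicate data.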

[24] = test system: C3H 10T1/2; experiment: Inhibition of Renilla luciferase expression exogenously transfected in mouse C3H10T1/2 cell lysate at 40 uM after 40 mins at room temperature by promega steady-glo luciferase assay; format: functional, cell-free
[25] = test system: C3H 10T1/2; experiment: Inhibition of Renilla luciferase expression exogenously transfected in mouse C3H10T1/2 cell lysate at 60 uM after 40 mins at room temperature by promega steady-glo luciferase assay; format: functional, cell-free
[26] = test system: C3H 10T1/2; experiment: Inhibition of Photinus pyralis and Renilla luciferase expression exogenously transfected in mouse C3H10T1/2 cell lysate at 20 uM after 40 mins at room temperature by promega steady-glo luciferase assay; format: functional, cell-free
[27] = test system: C3H 10T1/2; experiment: Inhibition of Photinus pyralis luciferase expression exogenously transfected in mouse C3H10T1/2 cell lysate at 40 uM after 40 mins at room temperature by promega steady-glo luciferase assay; format: functional, cell-free
[28] = target: T1, Zinc finger protein GLI1 (Homo sapiens); experiment: Inhibition of endogenously overexpressed Gli1-mediated transcriptional activity in human Rh30 cells at 10 uM after 24 hrs by luciferase reporter gene assay; format: cell-based; how it was run: as §3

Sequence of Zinc finger protein GLI2 (P10070 whole entry, looked up): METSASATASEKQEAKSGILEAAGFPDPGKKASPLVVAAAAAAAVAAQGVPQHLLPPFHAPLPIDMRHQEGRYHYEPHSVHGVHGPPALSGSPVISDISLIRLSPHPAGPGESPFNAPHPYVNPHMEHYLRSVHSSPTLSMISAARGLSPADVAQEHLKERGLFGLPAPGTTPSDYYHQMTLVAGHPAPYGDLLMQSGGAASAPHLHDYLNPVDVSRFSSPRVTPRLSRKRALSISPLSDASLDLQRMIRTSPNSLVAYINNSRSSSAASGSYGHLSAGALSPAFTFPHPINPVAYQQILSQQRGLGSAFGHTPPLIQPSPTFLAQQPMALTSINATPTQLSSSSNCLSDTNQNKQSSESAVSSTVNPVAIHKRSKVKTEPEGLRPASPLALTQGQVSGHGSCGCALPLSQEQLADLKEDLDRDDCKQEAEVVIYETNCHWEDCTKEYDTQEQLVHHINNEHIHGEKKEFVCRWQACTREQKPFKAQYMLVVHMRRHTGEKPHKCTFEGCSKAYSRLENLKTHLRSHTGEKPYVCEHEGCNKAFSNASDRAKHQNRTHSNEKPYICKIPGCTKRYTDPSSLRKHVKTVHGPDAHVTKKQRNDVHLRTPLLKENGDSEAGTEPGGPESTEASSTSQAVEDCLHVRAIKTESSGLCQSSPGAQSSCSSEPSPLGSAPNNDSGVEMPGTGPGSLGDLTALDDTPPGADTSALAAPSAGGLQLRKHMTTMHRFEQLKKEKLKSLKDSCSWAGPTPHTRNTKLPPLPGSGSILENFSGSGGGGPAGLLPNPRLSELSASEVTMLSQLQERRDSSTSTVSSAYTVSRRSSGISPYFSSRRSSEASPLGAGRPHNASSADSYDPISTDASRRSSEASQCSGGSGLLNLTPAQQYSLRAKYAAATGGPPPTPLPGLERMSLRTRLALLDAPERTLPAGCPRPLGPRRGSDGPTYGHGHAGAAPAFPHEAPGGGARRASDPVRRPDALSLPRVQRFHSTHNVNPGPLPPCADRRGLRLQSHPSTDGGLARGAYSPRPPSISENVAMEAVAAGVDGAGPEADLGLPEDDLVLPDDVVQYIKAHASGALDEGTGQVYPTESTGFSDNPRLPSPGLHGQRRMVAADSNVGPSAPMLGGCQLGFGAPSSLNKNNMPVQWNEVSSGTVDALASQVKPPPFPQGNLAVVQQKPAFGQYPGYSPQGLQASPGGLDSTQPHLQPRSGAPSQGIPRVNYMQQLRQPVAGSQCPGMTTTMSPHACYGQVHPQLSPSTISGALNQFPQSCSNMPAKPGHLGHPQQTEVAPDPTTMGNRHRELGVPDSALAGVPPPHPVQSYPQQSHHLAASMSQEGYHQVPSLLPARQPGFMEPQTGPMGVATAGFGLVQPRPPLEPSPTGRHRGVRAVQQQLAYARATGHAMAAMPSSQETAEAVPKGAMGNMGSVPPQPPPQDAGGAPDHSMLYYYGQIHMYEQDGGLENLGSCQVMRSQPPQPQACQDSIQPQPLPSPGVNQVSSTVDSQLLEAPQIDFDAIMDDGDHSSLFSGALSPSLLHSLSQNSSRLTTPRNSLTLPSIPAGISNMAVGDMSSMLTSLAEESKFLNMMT

SMILES | Activity [1] | Activity [2] | Activity [3] | Activity [4] | Stability [5] | Activity [6] | Activity [7] | inhibition [8] | Activity [9] | IC50 [10] | Activity [11] | inhibition [12] | Activity [13] | inhibition [14] | inhibition [15] | inhibition [16] | inhibition [17] | inhibition [18] | inhibition [19] | inhibition [20] | further results
C[C@H](C(=O)N(CCc1ccc(O)cc1)CCc1ccc(O)cc1)c1cccc(C(=O)c2ccccc2)c1 | Active | Active | Active | Active | Stable | inactive | Active | Active | Non-toxic | 20.5 µM | inactive | Active | – | – | – | – | – | – | – | – | –
O=C(Cc1c[nH]c2ccc(OCc3ccccc3)cc12)NCCc1ccc(O)cc1 | Active | Active | Active | Active | – | inactive | Active | Active | Non-toxic | – | inactive | Active | Toxic | – | – | – | – | – | – | – | –
CCCN(CCc1ccc(O)cc1)C(=O)[C@@H](C)c1cccc(C(=O)c2ccccc2)c1 | Active | Active | Active | Active | Stable | inactive | Active | Active | Non-toxic | 23.9 µM | inactive | Active | – | inactive | Active | Active | inactive | inactive | inactive | inactive | inhibition [21]: inactive; inhibition [22]: inactive; fold change (FC) [23]: 3; inhibition [24]: inactive; inhibition [25]: inactive; inhibition [26]: inactive; inhibition [27]: inactive; inhibition [28]: Active
C[C@H](C(=O)NCCc1ccc(O)cc1)c1cccc(C(=O)c2ccccc2)c1 | Active | Active | Active | Active | Stable | inactive | Active | Active | Non-toxic | 35.2 µM | inactive | Active | Non-toxic | inactive | Active | Active | inactive | inactive | inactive | inactive | inhibition [21]: inactive; inhibition [22]: inactive; inhibition [24]: inactive; inhibition [25]: inactive; inhibition [26]: inactive; inhibition [27]: inactive; inhibition [28]: Active
COc1ccc(C(=O)NC[C@@H](C)c2cccc(C(=O)c3ccccc3)c2)cc1 | Active | Active | Active | Active | – | inactive | Active | Active | Non-toxic | – | inactive | Active | – | – | – | – | – | – | – | – | –
